High-throughput results deposited in PubChem BioAssay by several laboratories.
The list is not random: actives were taken first. Their share in the collection is about 2.7%.
RBBP9 inh: inhibitors of human serine hydrolase RBBP9 | O75884 | recombinant RBBP9, FP-Rh probe fluorescence polarization | inhibition, % at 7.94 µM | hit rate 0.2% among 220,000;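 active means inhibition above the campaign mean of all tested compounds plus 3 SD, cut at about 14% in these data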
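Measured by – fluorescence polarization · Test system – RBBP9 protein · Input – 2.5 µM RBBP9 dispensing solution, before mixing · Measure – percent inhibition from mP, scaled between DMSO and no-protein wells · Benchmarks – DMSO-treated enzyme wells and wells lacking RBBP9 · Times – preincubation 30 min plus labeling 45 min at 25 °C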
p97 ATPase inh: inhibitors of human p97 ATPase | P55072 | recombinant p97 ATPase, Kinase-Glo ATP luminescence, 3 h | inhibition, % at 8 µM | hit rate 0.42% among 220,000 | AID 1481; in the data active means inhibition above about 15%
Target sequence (P55072 whole entry, looked up): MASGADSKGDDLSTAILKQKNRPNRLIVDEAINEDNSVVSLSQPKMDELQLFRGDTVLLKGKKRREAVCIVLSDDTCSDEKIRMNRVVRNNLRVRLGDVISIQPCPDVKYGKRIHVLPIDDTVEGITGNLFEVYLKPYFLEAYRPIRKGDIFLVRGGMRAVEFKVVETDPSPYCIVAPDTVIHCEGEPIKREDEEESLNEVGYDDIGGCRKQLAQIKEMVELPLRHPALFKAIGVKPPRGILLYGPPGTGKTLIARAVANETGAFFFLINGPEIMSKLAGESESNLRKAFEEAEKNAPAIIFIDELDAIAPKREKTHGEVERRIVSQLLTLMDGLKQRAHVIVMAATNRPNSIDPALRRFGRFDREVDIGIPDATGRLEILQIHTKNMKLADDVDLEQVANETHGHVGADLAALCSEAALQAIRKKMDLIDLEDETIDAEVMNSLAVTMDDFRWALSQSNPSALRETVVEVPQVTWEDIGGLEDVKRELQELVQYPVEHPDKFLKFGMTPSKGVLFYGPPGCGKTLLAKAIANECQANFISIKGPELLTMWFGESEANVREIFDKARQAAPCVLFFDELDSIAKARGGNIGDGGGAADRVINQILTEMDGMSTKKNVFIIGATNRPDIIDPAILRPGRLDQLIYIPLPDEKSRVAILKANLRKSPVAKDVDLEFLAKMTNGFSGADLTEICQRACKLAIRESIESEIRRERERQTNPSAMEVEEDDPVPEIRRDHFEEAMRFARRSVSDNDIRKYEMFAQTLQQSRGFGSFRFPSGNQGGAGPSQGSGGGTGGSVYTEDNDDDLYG
Wee1 degr inh: human Wee1 degradation inhibition, primary screen; reporter increase, % at 5 µM; HeLa Luc-Wee1K328M stability, luciferase luminescence; 100% = proteasome inhibitor MG132 effect; P30291; hit rate 1.2% among 220,000;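 active means activation above the mean of all tested compounds plus 3 SD, set per screening run, cut at about 8.8% in these data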;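 further: cells exposed to compound for 20 h before luminescence read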
L929 necroptosis: L929 zVAD cell death inhibition; L929 zVAD necroptosis rescue, ATP luminescence, 24 h; with zVAD 60 µM; hit rate 0.38% among 220,000; viability rescue, % at 10 µM;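 active means activation, scaled between plate controls, above about 75%, limit read from the data; inactive means activation under that limit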
PfM18AAP inh-1: blocks P. falciparum M18 aspartyl aminopeptidase; recombinant PfM18AAP, H-Glu-NHMec fluorogenic cleavage; inhibition, % at 7.35 µM; hit rate 1.2% among 290,000;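 active means inhibition above the campaign mean inhibition over all tested compounds plus 3 SD, cut at about 28% in these data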
TNF necrop inh: blocks TNF-alpha induced death of Jurkat FADD-/- cells; activation (protection from cell death), % at 10 µM; Jurkat FADD-/- TNF necroptosis rescue, ATP luminescence, 24 h; 0 = TNF only, 100 = no-TNF cells; hit rate 0.068% among 220,000;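 active means activation, meaning protection from cell death, of at least 50% relative to plate controls; inactive means activation below 50%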;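 further: necroptosis triggered by 40 ng/mL TNF-alpha added together with compound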
PfM18AAP inh-2: confirmation of Plasmodium falciparum M18 aspartyl aminopeptidase inhibitors | recombinant PfM18AAP, H-Glu-NHMec fluorogenic cleavage | shares compounds with PfM18AAP inh-1 | hit rate 28% among 2,400 | inhibition, % at 7.35 µM | AID 2170;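 active means mean inhibition over replicate wells above the hit cutoff set for the earlier primary screen, cut at about 29% in these data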
CTSL1 confirm: counter-screen for PFM18AAP inhibitors: confirmation of human cathepsin L inhibitors; shares compounds with PfM18AAP inh-1; purified cathepsin L1, Z-Leu-Arg-MCA fluorescence; AID 2178; 2,400 tested, under 10 active; inhibition, % at 5.96 µM;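 active means average inhibition across replicates above the hit cutoff set in the earlier primary screen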
A number is an active result.

`COc1ccc(CNC(=O)c2nccnc2CO)cc1` gave PfM18AAP inh-1 inactive.
`CC(=O)Nc1ccc2nc(NC(=O)COc3cccc(C)c3)sc2c1` gave RBBP9 inh inactive, p97 ATPase inh inactive, Wee1 degr inh inactive, L929 necroptosis inactive, PfM18AAP inh-1 inactive and TNF necrop inh inactive.
For O=S(=O)(Nc1cc(Sc2ncn[nH]2)c(O)c2ccccc12)c1ccccc1 the results were RBBP9 inh inactive, p97 ATPase inh 29, Wee1 degr inh inactive, L929 necroptosis inactive, PfM18AAP inh-1 38, TNF necrop inh inactive, PfM18AAP inh-2 inactive and CTSL1 confirm inactive.
For O=C(Cn1sc2ccccc2c1=O)NC12CC3CC(CC(C3)C1)C2 the results were RBBP9 inh inactive, p97 ATPase inh inactive, Wee1 degr inh inactive, L929 necroptosis inactive, PfM18AAP inh-1 34, TNF necrop inh inactive, PfM18AAP inh-2 inactive and CTSL1 confirm inactive.
`COc1cccc2c(SCC(=O)N/N=C/c3ccc(O)c(O)c3)cc(C)nc12` gave RBBP9 inh inactive, p97 ATPase inh inactive, Wee1 degr inh inactive, L929 necroptosis inactive, PfM18AAP inh-1 65.7, TNF necrop inh inactive, PfM18AAP inh-2 63.2 and CTSL1 confirm inactive.
Cc1cc(-c2ccc(/C=N/n3cnnc3)o2)c(C)c([N+](=O)[O-])c1 was read as PfM18AAP inh-1 43, PfM18AAP inh-2 inactive and CTSL1 confirm inactive.
COc1cc(/C=C2/SC(=S)N(Cc3ccccc3)C2=O)ccc1O was read as PfM18AAP inh-1 inactive.
CC1CCc2nc(NC(=O)c3ccco3)sc2C1 (centres undefined) was read as RBBP9 inh inactive, p97 ATPase inh inactive, Wee1 degr inh inactive, L929 necroptosis inactive, PfM18AAP inh-1 inactive and TNF necrop inh inactive.
`Cc1cc(C)nc(CCNC(=O)CC2C(=O)NCCN2Cc2ccccc2)n1` (centres undefined) gave PfM18AAP inh-1 inactive.
`Cc1ccc(-n2sc3ccccc3c2=O)cc1` gave RBBP9 inh 37, p97 ATPase inh inactive, Wee1 degr inh inactive, L929 necroptosis inactive, PfM18AAP inh-1 66, TNF necrop inh inactive, PfM18AAP inh-2 76 and CTSL1 confirm inactive.
Screening COc1cccc(-n2c(=O)c3ccccc3n3c(=S)[nH]nc23)c1 returned PfM18AAP inh-1 36, PfM18AAP inh-2 inactive and CTSL1 confirm inactive.
Screening COc1ccc(CN2CCN(C(=O)CCC(=O)Nc3nnc(C4CCCCC4)s3)CC2)cc1F returned PfM18AAP inh-1 inactive.
For OC(COc1ccc(CNCCc2ccccc2F)cc1)CN1CCCCC1 (centres undefined) the results were RBBP9 inh inactive, p97 ATPase inh inactive, Wee1 degr inh inactive, L929 necroptosis inactive, PfM18AAP inh-1 inactive and TNF necrop inh inactive.
Cc1c(C)n(CCc2ccccc2)c2ncnc(NN)c12 was read as PfM18AAP inh-1 44, PfM18AAP inh-2 inactive and CTSL1 confirm inactive.
For Cc1ccc(S(=O)(=O)NC(=O)Nc2ccc(N(C)C)cc2)cc1 the results were PfM18AAP inh-1 43, PfM18AAP inh-2 inactive and CTSL1 confirm inactive.
`CCCOc1ccc(/C(O)=C2/C(=O)C(=O)N(CCCn3ccnc3)C2c2ccco2)cc1` (centres undefined) gave RBBP9 inh inactive, p97 ATPase inh inactive, Wee1 degr inh inactive, L929 necroptosis inactive, PfM18AAP inh-1 inactive and TNF necrop inh inactive.
For Cn1c(=O)c(=O)n(C)c2cc(N3CCCCC3)c(NS(=O)(=O)c3ccc([N+](=O)[O-])cc3)cc21 the results were PfM18AAP inh-1 inactive.
Screening COc1ccc2c(c1)c(C(=O)N/N=C/c1ccc(O)c(O)c1)c(C)n2C returned RBBP9 inh inactive, p97 ATPase inh inactive, Wee1 degr inh inactive, L929 necroptosis inactive, PfM18AAP inh-1 51.4, TNF necrop inh inactive, PfM18AAP inh-2 40.0 and CTSL1 confirm inactive.
Screening Cc1sc2ccccc2[n+]1CC(=O)c1ccccc1 returned PfM18AAP inh-1 52, PfM18AAP inh-2 inactive and CTSL1 confirm inactive.
For CCc1ccc(C(=O)NNc2ccc(S(N)(=O)=O)cc2)cc1 the results were RBBP9 inh inactive, p97 ATPase inh inactive, Wee1 degr inh inactive, L929 necroptosis inactive, PfM18AAP inh-1 35.3, TNF necrop inh inactive, PfM18AAP inh-2 inactive and CTSL1 confirm inactive.
For Cc1ccc(CN2CCN(/N=C/c3ccc(O)c(O)c3)CC2)cc1 the results were PfM18AAP inh-1 64, PfM18AAP inh-2 38 and CTSL1 confirm inactive.
For Cc1ccc(C2NC(=O)c3c(sc(C)c3C)N2)c(O)c1 (centres undefined) the results were RBBP9 inh inactive, p97 ATPase inh inactive, Wee1 degr inh inactive, L929 necroptosis inactive, PfM18AAP inh-1 35, TNF necrop inh inactive, PfM18AAP inh-2 inactive and CTSL1 confirm inactive.
COC(=O)Cc1c(C(=O)OC)nnn1-c1ccc(OC)cc1 was read as RBBP9 inh inactive, p97 ATPase inh inactive, Wee1 degr inh inactive, L929 necroptosis inactive, PfM18AAP inh-1 inactive and TNF necrop inh inactive.
Screening N#CC[C@H](Cc1ccccc1)N1CCN(Cc2ccccc2)CCC1=O returned PfM18AAP inh-1 inactive.
`O=C(OCn1cncn1)c1ccc(Cl)cc1Cl` gave RBBP9 inh inactive, p97 ATPase inh inactive, Wee1 degr inh inactive, L929 necroptosis inactive, PfM18AAP inh-1 53, TNF necrop inh inactive, PfM18AAP inh-2 29 and CTSL1 confirm inactive.
For Cc1ccc(Cl)cc1NC(=S)N(C)N the results were RBBP9 inh inactive, p97 ATPase inh inactive, Wee1 degr inh inactive, L929 necroptosis inactive, PfM18AAP inh-1 inactive and TNF necrop inh inactive.
S=c1[nH]nc(COc2ccccc2)n1/N=C/c1ccccc1Br was read as PfM18AAP inh-1 35, PfM18AAP inh-2 inactive and CTSL1 confirm inactive.
For CC(NC(=O)c1ccc2c(c1)OCO2)C(c1cccs1)N1CCN(c2ccccc2)CC1 (centres undefined) the results were RBBP9 inh inactive, p97 ATPase inh inactive, Wee1 degr inh inactive, L929 necroptosis inactive, PfM18AAP inh-1 inactive and TNF necrop inh inactive.
C/C(=N/NC(=O)CN1CCN(S(=O)(=O)c2ccc(C)cc2)CC1)c1ccco1 was read as RBBP9 inh inactive, p97 ATPase inh inactive, Wee1 degr inh inactive, L929 necroptosis inactive, PfM18AAP inh-1 inactive and TNF necrop inh inactive.
Screening CCCCc1nc2sc3c(=O)n(N)cnc3c2c2c1CCC2 returned RBBP9 inh inactive, p97 ATPase inh inactive, Wee1 degr inh inactive, L929 necroptosis inactive, PfM18AAP inh-1 inactive and TNF necrop inh inactive.
`Cc1noc(C)c1COC(=O)c1ccccc1NC(=O)c1ccco1` gave RBBP9 inh inactive, p97 ATPase inh inactive, Wee1 degr inh inactive, L929 necroptosis inactive, PfM18AAP inh-1 inactive and TNF necrop inh inactive.
For CSc1cccc(NC(=O)c2ccc(NC3=NC4CS(=O)(=O)CC4S3)cc2)c1 (centres undefined) the results were PfM18AAP inh-1 inactive.
`C=CC(=O)NC(NC(=O)C=C)c1ccccc1F` gave RBBP9 inh inactive, p97 ATPase inh inactive, Wee1 degr inh inactive, L929 necroptosis inactive, PfM18AAP inh-1 inactive and TNF necrop inh inactive.
Screening C#CCOCCOCCOCCNc1nc(N2CCOCC2)nc(N2CCN(C(=O)[C@H](Cc3cc4ccccc4[nH]3)n3cc([C@@H](N)CC(C)C)nn3)CC2)n1 returned RBBP9 inh inactive, p97 ATPase inh inactive, Wee1 degr inh inactive, L929 necroptosis inactive, PfM18AAP inh-1 inactive and TNF necrop inh inactive.
